From PubChem
IDH1 R132H inh = inhibitors of human IDH1 R132H; O75874; IDH1 R132H reductase, diaphorase/resazurin fluorescence, 60 min; inhibition, % at 10 µM; actives 0.18% (n = 70,000); AID 624101; in the data active = inhibition above about 34%; inconclusive = no clear call, values can overlap the other calls; inactive = below about 11%
Target sequence (O75874 whole entry R132H): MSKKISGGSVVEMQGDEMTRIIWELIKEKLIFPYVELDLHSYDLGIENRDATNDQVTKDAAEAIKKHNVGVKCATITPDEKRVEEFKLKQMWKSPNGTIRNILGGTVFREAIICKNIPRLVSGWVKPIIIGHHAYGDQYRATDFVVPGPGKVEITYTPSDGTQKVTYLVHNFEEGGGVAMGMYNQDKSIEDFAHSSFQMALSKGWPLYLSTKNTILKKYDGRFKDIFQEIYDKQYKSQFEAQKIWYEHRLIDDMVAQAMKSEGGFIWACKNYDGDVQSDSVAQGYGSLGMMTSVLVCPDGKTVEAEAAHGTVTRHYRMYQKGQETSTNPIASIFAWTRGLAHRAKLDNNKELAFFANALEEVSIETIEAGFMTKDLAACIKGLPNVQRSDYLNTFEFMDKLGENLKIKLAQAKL
KDM4C inh = blocks human GASC-1 (KDM4C) demethylase activity; Q9H3R0; GST-KDM4C 2-372, H3K9me3 peptide, LANCE TR-FRET; inhibition, % at 12.5 µM; actives 0.15% (n = 96,000); AID 720574;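 active = mean replicate inhibition above about 25%, with at least 55% of replicates also reaching it, limit read from the data, passing the limit was not always enough; inconclusive = only one of those two conditions met; inactive = neither condition met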
Target sequence (Q9H3R0 2-372 limits assumed): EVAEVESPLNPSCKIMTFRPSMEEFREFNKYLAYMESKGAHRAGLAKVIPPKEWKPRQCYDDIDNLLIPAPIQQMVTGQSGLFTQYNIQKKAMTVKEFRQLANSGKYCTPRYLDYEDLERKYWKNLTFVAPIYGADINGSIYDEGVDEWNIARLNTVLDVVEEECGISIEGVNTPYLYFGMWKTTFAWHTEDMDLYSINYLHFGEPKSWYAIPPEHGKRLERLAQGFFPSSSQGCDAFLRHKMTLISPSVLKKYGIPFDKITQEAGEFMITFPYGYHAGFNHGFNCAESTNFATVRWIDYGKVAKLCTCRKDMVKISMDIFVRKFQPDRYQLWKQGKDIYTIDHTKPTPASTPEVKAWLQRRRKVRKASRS
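reagent = H3K9me3 peptide substrate, Fe(II), 2-oxoglutarate | system = GST-tagged GASC-1 (JMJD2C) catalytic fragment, aa 2-372 | amount = enzyme final amount 10 nM | read-out = Fall in 671/618 emission ratio as inhibition | medium = HEPES buffer, pH 7.5, plus ascorbate | schedule = 30 min reaction, 60 min detection, RT | measured by = LANCE TR-FRET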
Pf Dd2 inh = inhibitors of Plasmodium falciparum Dd2 growth | AID 1159554 | P. falciparum Dd2 growth, SYBR Green, 72 h; hits give low values | activity change, % at 10 µM | actives 2.3% (n = 94,000); in the data active = activity change below about -80%; inconclusive = no clear call, values can overlap the other calls
T cruzi growth-1 = T. cruzi proliferation inhibition. T. cruzi beta-gal in NIH3T3, GalScreen luminescence, 90 h. inhibition, % at 8.34 µM. actives 5.9% (n = 77,000);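 active = mean inhibition above about 93%, with at least 55% of replicates each passing it, limit read from the data, passing the limit was not always enough; inconclusive = only one of those two conditions holds; inactive = neither condition holds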
T cruzi growth-2 = inhibitors of T. cruzi proliferation. shares compounds with T cruzi growth-1. T. cruzi beta-gal in NIH3T3, GalScreen luminescence, 90 h. inhibition, % at 8.35 µM. actives 72% (n = 5,600);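 active = mean replicate inhibition above about 95% and at least 55% of replicates individually reaching it, limit read from the data; inconclusive = only one of the two criteria is met; inactive = neither criterion is met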
T cruzi growth-3 = blocks T. cruzi growth in NIH3T3 host cells | shares compounds with T cruzi growth-1 | T. cruzi beta-gal in NIH3T3, GalScreen luminescence, 90 h | inhibition, % at 2.09 µM | actives 21% (n = 5,600) | AID 651740;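 active = mean inhibition above about 95%, with at least 55% of replicates also reaching it, limit read from the data; inconclusive = meets just one of the two conditions; inactive = meets neither condition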
3T3 cytotox = kills mouse NIH/3T3 fibroblasts. shares compounds with T cruzi growth-1. NIH/3T3 viability, CellTiter-Glo ATP luminescence, 90 h. cytotoxicity (signal decrease), % at 8.35 µM. actives 14% (n = 5,600). AID 651742;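 active = mean signal decrease across replicates above about 35% based on untreated-well scatter, with enough replicates individually passing, limit read from the data; inconclusive = no rule stated though some were filed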
3T3 cytotox 2 = cytotoxicity in mouse NIH/3T3 fibroblasts; shares compounds with T cruzi growth-1; NIH/3T3 viability, CellTiter-Glo ATP luminescence, 90 h; inhibition, % at 24.9 µM; actives 56% (n = 5,600);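 active = mean loss of cell viability signal at or above a set limit, and enough replicates individually reaching it; inconclusive = meets only the mean limit or only the replicate share; inactive = meets neither condition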
Large screens that a line does not name were inactive (follow-up assays come after a bar, where shown). Rows were chosen to be rich in hits. Some 5.9% of all compounds tested hit in one or more screens of this group.

CCN(C[C@@H]1[C@@H](c2ccccc2)[C@H](CO)N1C(=O)C1CC1)C(=O)NC1CCCC1	T cruzi growth-1 97 (no result: IDH1 R132H inh) | T cruzi growth-2 inactive | T cruzi growth-3 inactive | 3T3 cytotox inactive | 3T3 cytotox 2 inactive
C[C@H](CO)N1C[C@H](C)[C@H](CN(C)Cc2ccc(C(=O)Nc3ccccc3N)cc2)OCCCC[C@H](C)Oc2ccc(N(C)C)cc2C1=O	none (no result: IDH1 R132H inh, KDM4C inh, T cruzi growth-1)
CN1c2ccc(-c3cccc(C#N)c3)cc2[C@H]2[C@H](CCN2C(=O)Cc2ccccn2)[C@H]1CO	T cruzi growth-1 102 (no result: IDH1 R132H inh) | T cruzi growth-2 107 | T cruzi growth-3 inactive | 3T3 cytotox inactive | 3T3 cytotox 2 inactive
O=C(C1CCCCC1)N1CC2(C1)[C@@H](c1ccccc1)[C@@H](CO)N2CC1CCCC1	none (no result: IDH1 R132H inh, T cruzi growth-1)
COc1ccc(S(=O)(=O)N(C)C[C@H]2Oc3cc(C4=CCCC4)ccc3S(=O)(=O)N([C@@H](C)CO)C[C@@H]2C)cc1	none
CCNC(=O)Nc1ccc2c(c1)C(=O)N(C)[C@@H]1CC[C@H](CC(=O)N[C@H](C)c3ccccc3)O[C@H]1CO2	none (no result: IDH1 R132H inh, Pf Dd2 inh)
C[C@@H]1CN([C@@H](C)CO)C(=O)c2cc(NS(=O)(=O)c3cccs3)ccc2O[C@@H]1CN(C)CC1CC1	T cruzi growth-1 99 | T cruzi growth-2 inactive | T cruzi growth-3 inactive | 3T3 cytotox inactive | 3T3 cytotox 2 inactive
CCCC#Cc1cnc2c(c1)C(=O)N([C@H](C)CO)C[C@@H](C)[C@H](CN(C)C(=O)C1CC1)O2	none
Cc1cccc(-c2ccc([C@@H]3[C@H](CO)N4CCCCN(C(=O)NC(C)C)C[C@@H]34)cc2)c1	T cruzi growth-1 104 (no result: IDH1 R132H inh) | T cruzi growth-2 110 | T cruzi growth-3 inactive | 3T3 cytotox inactive | 3T3 cytotox 2 105
COc1cccc(-c2ccc3c(c2)[C@@H]2[C@@H](CCN2C(=O)CC2CC2)[C@H](CO)N3C)c1	none (no result: IDH1 R132H inh)
COCC(=O)N1CCCCN2[C@H](CO)[C@@H](c3ccc(-c4ccc(OC)cc4)cc3)[C@H]2C1	T cruzi growth-1 97.0 (no result: IDH1 R132H inh) | T cruzi growth-2 inactive | T cruzi growth-3 inactive | 3T3 cytotox inactive | 3T3 cytotox 2 inactive
CCC(=O)N1CCCCN2[C@H](C1)[C@H](c1ccc(-c3cccnc3)cc1)[C@@H]2CO	T cruzi growth-1 113 (no result: IDH1 R132H inh) | T cruzi growth-2 inactive | T cruzi growth-3 inactive | 3T3 cytotox inactive | 3T3 cytotox 2 inactive
O=S(=O)(Cc1ccccc1)N1CCCCN2[C@H](CO)[C@H](c3ccc(-c4ccccc4)cc3)[C@H]2C1	T cruzi growth-1 106 (no result: IDH1 R132H inh) | T cruzi growth-2 98 | T cruzi growth-3 inactive | 3T3 cytotox 54 | 3T3 cytotox 2 104
N#Cc1cccc(-c2ccc([C@H]3[C@H](CO)N4CCCCN(C(=O)Nc5ccc(F)cc5)C[C@@H]34)cc2)c1	T cruzi growth-1 102 (no result: IDH1 R132H inh) | T cruzi growth-2 104 | T cruzi growth-3 inactive | 3T3 cytotox inactive | 3T3 cytotox 2 105
O=C(Nc1ccc(F)cc1)N1CCCCN2[C@H](CO)[C@H](c3ccc(-c4ccccc4F)cc3)[C@H]2C1	none (no result: IDH1 R132H inh, KDM4C inh)
C[C@H]1CN([C@@H](C)CO)S(=O)(=O)c2ccc(C3=CCCCC3)cc2O[C@@H]1CN(C)C(=O)C1CCCCC1	T cruzi growth-1 120.8 (no result: IDH1 R132H inh) | T cruzi growth-2 103.0 | T cruzi growth-3 98.8 | 3T3 cytotox inactive | 3T3 cytotox 2 105.0
COc1cccc(-c2ccc([C@@H]3[C@H]4CN(C(=O)NC(C)C)CCCCN4[C@H]3CO)cc2)c1	none (no result: IDH1 R132H inh)
CN1C(=O)c2cc(NC(=O)c3cccc(Cl)c3)ccc2OC[C@H]2O[C@@H](CC(=O)NC3CCCCC3)CC[C@@H]21	none (no result: IDH1 R132H inh, T cruzi growth-1)
C[C@H]1CN([C@@H](C)CO)S(=O)(=O)c2ccc(C#Cc3ccccc3)cc2O[C@H]1CN(C)C(=O)Nc1ccccc1	none
C[C@H](CO)N1C[C@H](C)[C@@H](CN(C)Cc2ccncc2)Oc2ccc(NC(=O)c3ccncc3)cc2CC1=O	none
C[C@@H]1CCCCO[C@@H](CN(C)Cc2ccc(Cl)c(Cl)c2)[C@@H](C)CN([C@H](C)CO)C(=O)c2cc(NC(=O)c3ccncc3)ccc2O1	none (no result: IDH1 R132H inh)
C[C@@H]1CCCCO[C@H](CN(C)C(=O)C2CCCCC2)[C@H](C)CN([C@@H](C)CO)C(=O)c2cc(NC(=O)Nc3ccc(C(F)(F)F)cc3)ccc2O1	T cruzi growth-1 118 (no result: IDH1 R132H inh) | T cruzi growth-2 98 | T cruzi growth-3 118 | 3T3 cytotox inactive | 3T3 cytotox 2 inactive
CCN1[C@H](C(=O)NCc2ccc(F)cc2)[C@@H](CO)[C@@H]2Cn3c(ccc(-c4ccccc4OC)c3=O)[C@@H]21	T cruzi growth-1 104 (no result: IDH1 R132H inh, Pf Dd2 inh) | T cruzi growth-2 inactive | T cruzi growth-3 inactive | 3T3 cytotox inactive | 3T3 cytotox 2 inactive
O=C(NC[C@H]1N[C@H](CO)[C@@H]1c1ccc(C2=CCCCC2)cc1)c1ccc(F)cc1	T cruzi growth-1 96 (no result: IDH1 R132H inh) | T cruzi growth-2 100 | T cruzi growth-3 inactive | 3T3 cytotox inactive | 3T3 cytotox 2 106
CN1C(=O)c2cc(NS(=O)(=O)c3ccc(Cl)cc3)ccc2OC[C@H]2O[C@@H](CC(=O)N3CCc4ccccc4C3)CC[C@@H]21	T cruzi growth-1 113 (no result: IDH1 R132H inh) | T cruzi growth-2 104 | T cruzi growth-3 inactive | 3T3 cytotox inactive | 3T3 cytotox 2 71
C[C@H](CO)N1C[C@H](C)[C@H](CN(C)C(=O)Nc2ccc3c(c2)OCO3)Oc2ccc(NC(=O)CCCCCC(=O)Nc3ccccc3N)cc2CC1=O	none
C/C=C/c1ccc([C@H]2[C@@H](CO)N(C(C)=O)[C@@H]2CNC(=O)c2ccccc2)cc1	T cruzi growth-1 104 (no result: IDH1 R132H inh) | T cruzi growth-2 97 | T cruzi growth-3 inactive | 3T3 cytotox inactive | 3T3 cytotox 2 inactive
CN1CCN(S(=O)(=O)c2ccc(Sc3nc4ccccc4[nH]3)c3nsnc23)CC1	none (no result: KDM4C inh, Pf Dd2 inh, T cruzi growth-1)
CN(C)C(=O)c1cccc(-c2ccc([C@H]3[C@H](CO)N4C(=O)CN(C(=O)C5CCC5)C[C@@H]34)cc2)c1	none (no result: IDH1 R132H inh, T cruzi growth-1)
Cc1noc(C)c1S(=O)(=O)Nc1ccc2c(c1)C(=O)N([C@@H](C)CO)C[C@H](C)[C@@H](CN(C)Cc1ccc(C(F)(F)F)cc1)OCCCC[C@@H](C)O2	T cruzi growth-1 98 | T cruzi growth-2 inconclusive | T cruzi growth-3 inconclusive | 3T3 cytotox inactive | 3T3 cytotox 2 105
C[C@@H]1CN([C@H](C)CO)C(=O)c2cc(NC(=O)CCC(F)(F)F)ccc2O[C@H]1CN(C)Cc1ccc(Cl)c(Cl)c1	none (no result: IDH1 R132H inh)
N#C[C@H]1[C@H](c2ccc(C#Cc3ccccc3F)cc2)[C@@H](CO)N1C(=O)c1cccnc1	T cruzi growth-1 inconclusive (no result: IDH1 R132H inh) | T cruzi growth-2 105 | T cruzi growth-3 inactive | 3T3 cytotox inactive | 3T3 cytotox 2 inactive
C[C@H](CO)N1C[C@H](C)[C@H](CN(C)C(=O)Cc2ccccc2)OCc2ccccc2-c2c(n(C)c3ccccc23)C1=O	none
